From ChEMBL document CHEMBL4311941, “Development of Multifunctional Histone Deacetylase 6 Degraders with Potent Antimyeloma Activity” (J Med Chem, 2019)
Calls of active or inactive are those of the source. No cut-off for these calls is given here.

Assays:
[1] = biological target: T1, Protein cereblon/Protein deacetylase HDAC6 (Homo sapiens, UniProt Q9UBN7+Q96SW2); assay: Protac activity at CRBN/HDAC6 in human A375 cells assessed as HDAC6 degradation up to 1 uM incubated for 6 hrs by Western blot analysis; format: cell-based
T1 sequence (Q96SW2 whole entry, looked up): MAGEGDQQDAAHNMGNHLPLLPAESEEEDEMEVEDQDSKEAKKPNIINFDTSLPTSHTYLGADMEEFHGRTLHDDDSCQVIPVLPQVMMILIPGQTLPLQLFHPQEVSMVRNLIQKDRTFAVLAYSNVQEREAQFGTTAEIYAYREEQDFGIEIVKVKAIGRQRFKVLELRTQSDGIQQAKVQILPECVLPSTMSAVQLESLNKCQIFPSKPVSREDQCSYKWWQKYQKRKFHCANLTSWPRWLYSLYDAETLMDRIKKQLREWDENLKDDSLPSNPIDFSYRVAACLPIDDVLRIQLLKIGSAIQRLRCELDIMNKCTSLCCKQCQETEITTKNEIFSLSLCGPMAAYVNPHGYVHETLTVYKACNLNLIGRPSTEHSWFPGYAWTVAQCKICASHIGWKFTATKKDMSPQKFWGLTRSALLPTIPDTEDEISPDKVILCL
T1 sequence (Q9UBN7 whole entry, looked up): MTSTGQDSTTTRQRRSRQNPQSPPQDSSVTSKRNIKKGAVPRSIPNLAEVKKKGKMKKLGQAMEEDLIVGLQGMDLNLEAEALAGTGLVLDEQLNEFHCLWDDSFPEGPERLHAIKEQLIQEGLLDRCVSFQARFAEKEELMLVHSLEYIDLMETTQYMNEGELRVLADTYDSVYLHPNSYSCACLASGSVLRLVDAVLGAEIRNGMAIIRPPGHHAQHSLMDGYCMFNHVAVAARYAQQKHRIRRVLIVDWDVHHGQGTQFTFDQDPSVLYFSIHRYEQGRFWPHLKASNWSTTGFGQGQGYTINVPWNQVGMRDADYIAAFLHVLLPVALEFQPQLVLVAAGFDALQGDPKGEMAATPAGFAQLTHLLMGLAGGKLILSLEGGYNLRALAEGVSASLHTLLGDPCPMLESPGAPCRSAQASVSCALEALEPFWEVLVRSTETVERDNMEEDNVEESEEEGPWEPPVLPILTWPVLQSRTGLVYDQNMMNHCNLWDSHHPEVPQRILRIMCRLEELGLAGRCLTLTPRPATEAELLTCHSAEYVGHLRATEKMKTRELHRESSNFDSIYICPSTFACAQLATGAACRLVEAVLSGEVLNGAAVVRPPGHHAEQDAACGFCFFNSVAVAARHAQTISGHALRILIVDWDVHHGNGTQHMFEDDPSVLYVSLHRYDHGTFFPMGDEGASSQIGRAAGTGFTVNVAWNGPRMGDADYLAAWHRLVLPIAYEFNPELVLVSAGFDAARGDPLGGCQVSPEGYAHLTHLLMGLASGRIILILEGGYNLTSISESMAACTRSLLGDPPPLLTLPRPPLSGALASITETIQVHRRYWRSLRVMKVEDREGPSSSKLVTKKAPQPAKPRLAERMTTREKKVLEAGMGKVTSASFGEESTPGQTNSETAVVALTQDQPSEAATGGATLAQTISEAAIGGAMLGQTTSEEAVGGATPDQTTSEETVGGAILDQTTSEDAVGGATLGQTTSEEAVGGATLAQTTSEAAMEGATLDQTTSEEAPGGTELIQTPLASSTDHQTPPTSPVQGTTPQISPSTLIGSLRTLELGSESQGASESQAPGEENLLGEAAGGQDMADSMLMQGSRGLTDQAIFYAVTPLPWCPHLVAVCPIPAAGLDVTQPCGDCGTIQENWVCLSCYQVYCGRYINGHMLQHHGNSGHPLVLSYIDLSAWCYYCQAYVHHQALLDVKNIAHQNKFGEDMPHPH

[2] = biological target: Protein cereblon/Histone deacetylase 4 (Homo sapiens) (UniProt P56524+Q96SW2); assay: Protac activity at CRBN/HDAC4 in human MM1S cells assessed as HDAC4 degradation at 100 nM measured after 6 hrs in presence of proteasome inhibitor MG132 by Western blot analysis; format: cell-based
Protein cereblon/Histone deacetylase 4 (Homo sapiens), sequence (P56524 whole entry, looked up): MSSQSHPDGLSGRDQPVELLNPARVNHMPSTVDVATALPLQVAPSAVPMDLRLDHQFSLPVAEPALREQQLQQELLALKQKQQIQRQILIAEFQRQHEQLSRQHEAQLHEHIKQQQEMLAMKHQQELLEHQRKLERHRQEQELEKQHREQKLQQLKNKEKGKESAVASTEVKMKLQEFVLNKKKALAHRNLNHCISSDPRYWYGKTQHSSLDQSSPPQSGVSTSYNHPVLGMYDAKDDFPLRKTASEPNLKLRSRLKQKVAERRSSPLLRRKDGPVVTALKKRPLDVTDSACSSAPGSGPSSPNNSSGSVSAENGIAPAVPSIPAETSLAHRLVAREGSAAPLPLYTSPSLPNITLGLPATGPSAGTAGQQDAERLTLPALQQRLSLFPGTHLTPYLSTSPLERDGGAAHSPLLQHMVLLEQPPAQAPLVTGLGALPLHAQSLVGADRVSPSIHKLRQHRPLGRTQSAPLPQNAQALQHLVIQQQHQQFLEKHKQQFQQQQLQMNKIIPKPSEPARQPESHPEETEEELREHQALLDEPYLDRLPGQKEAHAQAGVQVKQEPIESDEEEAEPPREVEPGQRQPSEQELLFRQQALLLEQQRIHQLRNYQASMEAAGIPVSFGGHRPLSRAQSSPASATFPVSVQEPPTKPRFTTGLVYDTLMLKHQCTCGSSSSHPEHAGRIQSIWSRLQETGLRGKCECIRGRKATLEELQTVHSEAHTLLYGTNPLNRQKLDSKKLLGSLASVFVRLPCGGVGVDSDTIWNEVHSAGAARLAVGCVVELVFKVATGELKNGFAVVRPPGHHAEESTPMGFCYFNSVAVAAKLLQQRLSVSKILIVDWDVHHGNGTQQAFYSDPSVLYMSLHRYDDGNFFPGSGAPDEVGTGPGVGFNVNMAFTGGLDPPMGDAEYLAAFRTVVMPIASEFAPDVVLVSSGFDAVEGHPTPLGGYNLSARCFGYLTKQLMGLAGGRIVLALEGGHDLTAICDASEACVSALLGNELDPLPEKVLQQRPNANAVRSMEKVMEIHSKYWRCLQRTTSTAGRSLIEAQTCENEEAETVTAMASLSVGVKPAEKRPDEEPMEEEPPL
Protein cereblon/Histone deacetylase 4 (Homo sapiens), sequence (Q96SW2 whole entry, looked up): as the sequence (Q96SW2 whole entry, looked up) above

[3] = biological target: T2, Histone deacetylase 11 (Homo sapiens, UniProt Q96DB2); assay: Inhibition of human N-terminal tagged human HDAC11 expressed in HEK293T/17 using Boc-[TFA-Lys]-AMC as substrate preincubated for 10 mins followed by substrate addition and measured after 60 mins by fluorescence assay
T2 sequence (Q96DB2 whole entry): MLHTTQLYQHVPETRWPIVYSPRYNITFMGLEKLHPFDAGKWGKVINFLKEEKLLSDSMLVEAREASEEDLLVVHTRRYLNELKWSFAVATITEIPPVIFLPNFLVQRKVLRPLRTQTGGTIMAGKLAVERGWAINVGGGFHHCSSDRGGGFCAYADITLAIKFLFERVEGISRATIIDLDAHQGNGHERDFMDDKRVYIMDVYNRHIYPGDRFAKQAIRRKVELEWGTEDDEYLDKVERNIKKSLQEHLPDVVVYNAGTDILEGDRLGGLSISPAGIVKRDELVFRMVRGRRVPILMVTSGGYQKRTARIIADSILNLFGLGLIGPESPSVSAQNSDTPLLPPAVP

[4] = biological target: Histone deacetylase 5 (Homo sapiens, UniProt Q9UQL6); assay: Inhibition of human N-terminal tagged human HDAC5 expressed in HEK293T/17 using Boc-[TFA-Lys]-AMC as substrate preincubated for 10 mins followed by substrate addition and measured after 60 mins by fluorescence assay
Histone deacetylase 5, sequence (Q9UQL6 whole entry): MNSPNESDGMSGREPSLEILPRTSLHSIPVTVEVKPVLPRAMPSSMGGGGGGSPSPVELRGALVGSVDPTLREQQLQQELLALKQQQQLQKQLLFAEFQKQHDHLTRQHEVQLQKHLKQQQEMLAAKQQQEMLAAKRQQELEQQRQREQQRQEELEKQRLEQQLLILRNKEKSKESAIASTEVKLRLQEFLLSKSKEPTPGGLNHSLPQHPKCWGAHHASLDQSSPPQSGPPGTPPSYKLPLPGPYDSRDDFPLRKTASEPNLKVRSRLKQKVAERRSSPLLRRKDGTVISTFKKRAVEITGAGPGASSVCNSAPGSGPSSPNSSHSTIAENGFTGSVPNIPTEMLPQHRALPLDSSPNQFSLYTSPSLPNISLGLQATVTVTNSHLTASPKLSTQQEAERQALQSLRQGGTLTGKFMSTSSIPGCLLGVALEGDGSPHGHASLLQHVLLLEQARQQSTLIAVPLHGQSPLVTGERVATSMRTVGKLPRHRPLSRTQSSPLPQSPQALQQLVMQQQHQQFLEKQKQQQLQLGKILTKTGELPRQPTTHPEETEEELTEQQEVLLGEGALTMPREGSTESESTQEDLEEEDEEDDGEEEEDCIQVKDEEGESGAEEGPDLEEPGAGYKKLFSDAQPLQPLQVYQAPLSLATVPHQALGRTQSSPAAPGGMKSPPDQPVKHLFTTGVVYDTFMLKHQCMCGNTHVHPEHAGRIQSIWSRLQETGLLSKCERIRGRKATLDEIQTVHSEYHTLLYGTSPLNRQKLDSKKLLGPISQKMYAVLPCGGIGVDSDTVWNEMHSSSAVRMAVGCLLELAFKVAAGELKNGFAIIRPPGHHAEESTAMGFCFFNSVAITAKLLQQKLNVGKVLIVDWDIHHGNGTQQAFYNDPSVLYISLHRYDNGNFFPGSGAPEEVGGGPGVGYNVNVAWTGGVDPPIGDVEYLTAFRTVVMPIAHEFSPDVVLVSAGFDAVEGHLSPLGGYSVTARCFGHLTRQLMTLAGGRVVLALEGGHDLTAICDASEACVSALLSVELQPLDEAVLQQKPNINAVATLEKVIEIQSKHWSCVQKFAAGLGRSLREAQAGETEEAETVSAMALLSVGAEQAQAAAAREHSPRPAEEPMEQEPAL

[5] = biological target: T1, Protein cereblon/Protein deacetylase HDAC6; assay: Protac activity at CRBN/HDAC6 in human MM1S cells assessed as HDAC6 degradation at 100 nM measured after 6 hrs in presence of HDAC6 inhibitor Next-A by Western blot analysis; format: cell-based
[6] = biological target: T1, Protein cereblon/Protein deacetylase HDAC6; assay: Protac activity at CRBN/HDAC6 in human Jurkat cells assessed as HDAC6 degradation at 10 to 100 nM incubated for 6 hrs by Western blot analysis; format: cell-based
[7] = biological target: T1, Protein cereblon/Protein deacetylase HDAC6; assay: Protac activity at CRBN/HDAC6 in human MM1S cells assessed as HDAC6 degradation at 100 nM measured after 6 hrs in presence of proteasome inhibitor MG132 by Western blot analysis; format: cell-based
[8] = biological target: Protein cereblon/Histone deacetylase 1 (Homo sapiens) (UniProt Q13547+Q96SW2); assay: Protac activity at CRBN/HDAC1 in human MM1S cells assessed as HDAC1 degradation at 100 nM measured up to 8 hrs by Western blot analysis; format: cell-based
Protein cereblon/Histone deacetylase 1 (Homo sapiens), sequence (Q13547 whole entry, looked up): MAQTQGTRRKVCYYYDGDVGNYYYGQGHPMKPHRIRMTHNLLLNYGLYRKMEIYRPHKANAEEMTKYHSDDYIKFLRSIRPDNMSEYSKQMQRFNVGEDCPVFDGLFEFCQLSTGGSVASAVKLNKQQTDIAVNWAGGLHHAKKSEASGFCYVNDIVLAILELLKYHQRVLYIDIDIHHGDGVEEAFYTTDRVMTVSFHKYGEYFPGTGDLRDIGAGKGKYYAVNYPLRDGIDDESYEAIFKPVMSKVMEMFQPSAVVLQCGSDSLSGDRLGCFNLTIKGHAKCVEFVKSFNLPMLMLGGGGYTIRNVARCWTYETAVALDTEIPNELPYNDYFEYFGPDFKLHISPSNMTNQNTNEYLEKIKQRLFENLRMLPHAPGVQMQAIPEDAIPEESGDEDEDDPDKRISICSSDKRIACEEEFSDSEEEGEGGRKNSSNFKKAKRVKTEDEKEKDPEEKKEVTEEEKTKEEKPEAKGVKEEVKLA
Protein cereblon/Histone deacetylase 1 (Homo sapiens), sequence (Q96SW2 whole entry, looked up): as the sequence (Q96SW2 whole entry, looked up) above

[9] = biological target: Histone deacetylase 1 (Homo sapiens, UniProt Q13547); assay: Inhibition of human N-terminal tagged human HDAC1 expressed in HEK293T/17 using Ac-Gly-Ala-[Ac-Lys]-AMC as substrate preincubated for 10 mins followed by substrate addition and measured after 15 mins by fluorescence assay
Histone deacetylase 1, sequence (Q13547 whole entry): as the sequence (Q13547 whole entry, looked up) above

[10] = biological target: T1, Protein cereblon/Protein deacetylase HDAC6; assay: Protac activity at CRBN/HDAC6 in human MM1S cells assessed as HDAC6 degradation at 100 nM incubated for 6 hrs followed by compound washout and measured up to 48 hrs by Western blot analysis; format: cell-based
Summary of the method: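 MM1S cells treated 6 h with 100 nM, washed with PBS to remove compound, then HDAC6 followed by immunoblot for up to 48 h. Lysis in RIPA; SDS-PAGE and PVDF transfer; primary antibody 4 °C overnight, HRP secondary, ECL.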

[11] = biological target: T1, Protein cereblon/Protein deacetylase HDAC6; assay: Protac activity at CRBN/HDAC6 in human RS4:11 cells assessed as HDAC6 degradation up to 10 uM incubated for 6 hrs by Western blot analysis; format: cell-based
[12] = biological target: T3, Cereblon/Ikaros (Homo sapiens) (UniProt Q96SW2+Q13422); assay: Protac activity at CRBN/IKZF1 in human MM1S cells assessed as IKZF1 degradation measured after 6 hrs by Western blot analysis; format: cell-based
[13] = system: MM1.S; assay: Effect on HDAC6 mRNA expression in human MM1S cells at 100 nM measured after 6 hrs by SYBR green dye-based qRT-PCR analysis; format: functional, cell-based
Summary of the method: (§1)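 After treatment, MM1S cells washed twice with cold PBS. Total RNA extracted and normalized, then reverse-transcribed. 10 ng cDNA amplified with SYBR Green: 50 °C 2 min, 95 °C 2 min, then 40 cycles of 95 °C 1 s / 60 °C 30 s, followed by a melt curve. Expression calculated by the 2−ΔΔCt method.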

[14] = biological target: T3, Cereblon/Ikaros (Homo sapiens); assay: Protac activity at CRBN/IKZF1 in human MM1S cells assessed as IKZF1 degradation at 100 nM measured after 6 hrs in presence of NAE inhibitor MLN 4924 by Western blot analysis; format: cell-based
Summary of the method: (§2)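 MM1S cells seeded at 1 × 10^6 per well overnight. Pretreated 1 h with pomalidomide, Next-A, MLN 4924 or DMSO, then given 100 nM degrader or DMSO for 6 h. Lysed in RIPA with protease inhibitors, 10−40 μg protein run on SDS-PAGE and transferred to PVDF. Blots probed for IKZF1/IKZF3, detected by ECL and quantified by densitometry.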

[15] = biological target: T3, Cereblon/Ikaros (Homo sapiens); assay: Protac activity at CRBN/IKZF1 in human MM1S cells assessed as IKZF1 degradation at 100 nM measured after 6 hrs by Western blot analysis; format: cell-based
[16] = biological target: T1, Protein cereblon/Protein deacetylase HDAC6; assay: Protac activity at CRBN/HDAC6 in human MM1S cells assessed as HDAC6 degradation at 10 to 100 nM measured after 6 hrs by Western blot analysis; format: cell-based
[17] = biological target: T4, Protein cereblon/Zinc finger protein Aiolos (Homo sapiens) (UniProt Q96SW2+Q9UKT9); assay: Protac activity at CRBN/IKZF3 in human MM1S cells assessed as IKZF3 degradation at 100 nM measured after 6 hrs in presence of NAE inhibitor MLN 4924 by Western blot analysis; format: cell-based; summary of the method: as §2
T4 sequence (Q96SW2 whole entry, looked up): as the sequence (Q96SW2 whole entry, looked up) above
T4 sequence (Q9UKT9 whole entry, looked up): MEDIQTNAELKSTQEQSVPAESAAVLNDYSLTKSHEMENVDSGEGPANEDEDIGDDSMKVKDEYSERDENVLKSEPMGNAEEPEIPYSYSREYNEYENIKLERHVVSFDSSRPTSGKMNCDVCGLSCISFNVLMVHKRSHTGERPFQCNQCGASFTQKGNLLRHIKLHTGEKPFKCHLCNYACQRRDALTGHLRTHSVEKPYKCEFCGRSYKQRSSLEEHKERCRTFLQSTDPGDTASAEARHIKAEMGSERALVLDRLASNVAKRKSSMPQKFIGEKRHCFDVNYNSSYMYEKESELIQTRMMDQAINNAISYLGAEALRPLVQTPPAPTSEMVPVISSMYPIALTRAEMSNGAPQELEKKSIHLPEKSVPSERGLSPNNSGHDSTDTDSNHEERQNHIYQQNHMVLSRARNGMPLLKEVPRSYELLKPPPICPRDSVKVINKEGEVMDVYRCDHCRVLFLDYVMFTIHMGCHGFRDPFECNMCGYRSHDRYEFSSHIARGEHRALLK

[18] = biological target: T1, Protein cereblon/Protein deacetylase HDAC6; assay: Protac activity at CRBN/HDAC6 in human MM1S cells assessed as HDAC6 degradation at 100 nM measured after 6 hrs in presence of E3 ligase ligand pomalidomide by Western blot analysis; format: cell-based
[19] = biological target: Histone deacetylase 9 (Homo sapiens, UniProt Q9UKV0); assay: Inhibition of human N-terminal tagged human HDAC9 expressed in HEK293T/17 using Boc-[TFA-Lys]-AMC as substrate preincubated for 10 mins followed by substrate addition and measured after 60 mins by fluorescence assay
[20] = biological target: T4, Protein cereblon/Zinc finger protein Aiolos (Homo sapiens); assay: Protac activity at CRBN/IKZF3 in human MM1S cells assessed as IKZF3 degradation at 100 nM incubated for 6 hrs followed by compound washout and measured after 12 hrs by Western blot analysis; format: cell-based
Summary of the method: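 MM1S cells treated with 100 nM degrader for 6 h, then washed with PBS to remove compound. IKZF3 followed by immunoblot over up to 48 h after washout: RIPA lysate, SDS-PAGE, PVDF transfer, HRP secondary antibody and ECL imaging.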

[21] = system: MM1.S; assay: Effect on IKZF1 mRNA expression in human MM1S cells at 100 nM measured after 6 hrs by SYBR green dye-based qRT-PCR analysis; format: functional, cell-based; summary of the method: as §1

Activity [1]: Active
Activity [2]: inactive
IC50 [3]: 0.3 to 30 µM
IC50 [4]: 0.3 to 30 µM
Activity [5]: inactive
Activity [6]: Active
Activity [7]: inactive
Activity [8]: inactive
IC50 [9]: 0.3 to 30 µM
Activity [10]: Active
Activity [11]: Active
Activity [12]: Dose-dependent effect
Activity [14]: inactive
Activity [15]: Active
Activity [16]: Active
Activity [17]: inactive
Activity [18]: inactive
IC50 [19]: 0.3 to 30 µM
Activity [20]: inactive
SMILES: CCCCN(Cc1ccc(C(=O)NO)cc1)C(=O)Nc1ccc(OCCCCCn2cc(CNc3cccc4c3C(=O)N(C3CCC(=O)NC3=O)C4=O)nn2)cc1 (stereo unspecified)
Activity [13]: Active
Activity [21]: Active
